The text below walks through data of the array DNA melting data of Ke et al. (doi:10.1101/2024.01.08.574731).

The nature of data set [1]: melting temperature; fluorescence melt of hairpins on a sequencing array, two-state fit, raised by 9.35 °C to match UV melts. Particulars: sodium 0.088 M. The method in brief: (§1)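 Bootstrapped two-state fits yielded melting temperature and folding enthalpy for library hairpins. Cy3 fluorescence, with annealed Cy3 and quencher oligos, was imaged on a sequenced MiSeq flow cell in 50 mM Na-HEPES pH 8.0, 25 mM NaCl in 2.5 °C steps up to 60 °C, and normalised to pre-quench Cy3 and to control constructs. Four replicates were combined by inverse variance, and fitted temperatures were raised by 9.35 °C to match UV melts.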

Data set [2] can be described thus: folding enthalpy; higher = less favourable; fluorescence melt of hairpins on a sequencing array, two-state fit. The settings on record: sodium 0.088 M. In a few lines:
as §1

Consider GACACGGGAAACCGCGTC (((.(((....))).))), for which the Tm in data set [1] turned out to be 50.9 °C. Moreover, the folding enthalpy in data set [2] was -47.8 kcal/mol.

With GACACTACGAAAGTAGTC (((..(((....)))))), the Tm in data set [1] was determined as 32.4 °C. Further, the folding enthalpy in data set [2] is -10.3 kcal/mol.

Take GACACTGAAAAGTGTC ((((((....)))))): the Tm in data set [1] amounted to 58.6 °C. In addition, the folding enthalpy in data set [2] is -34.5 kcal/mol.

Consider GACAGACCGAAAGGTGTC (((..(((....)))))), for which the Tm in data set [1] is 44.3 °C. Besides, the folding enthalpy in data set [2] is -19.5 kcal/mol.

GACAGACGAAAGTCGTC (((.(((....)))))): the Tm in data set [1] worked out at 53 °C. Further, in data set [2], the folding enthalpy was -17.8 kcal/mol.

With GACAGCCGAAAGGCGGTC (((.(((....))).))), the Tm in data set [1] turned out to be 67 °C. The folding enthalpy in data set [2] is -20.1 kcal/mol.

With GACAGCCGAAAGGCGTC (((.(((....)))))), in data set [1], the Tm was 60 °C. Moreover, in data set [2], the folding enthalpy was -12.7 kcal/mol.

Take GACAGCGAAAGCTCGGTC ((((((....)))..))): the Tm in data set [1] came to 46.8 °C. The folding enthalpy in data set [2] is -10.6 kcal/mol.

Take GACAGCGAAAGCTCGTC ((((((....))).))): the Tm in data set [1] stood at 50.5 °C. The folding enthalpy in data set [2] was -19.6 kcal/mol.

Turning to GACAGCGAAAGCTCTGTC ((((((....)))..))), in data set [1], the Tm is 39.6 °C. Further, the folding enthalpy in data set [2] was -15.2 kcal/mol.

For the sequence GACAGCGAAAGCTGAGTC ((((((....)))..))), the Tm in data set [1] came to 39.2 °C. Besides, in data set [2], the folding enthalpy is -8.14 kcal/mol.

For GACAGCGAAAGCTGGGTC ((((((....)))..))), the Tm in data set [1] is 62 °C. The folding enthalpy in data set [2] is -12.4 kcal/mol.

GACAGCGAAAGCTGTGTC ((((((....)))..))): in data set [1], the Tm came out at 56.9 °C. Further, in data set [2], the folding enthalpy is -10.8 kcal/mol.

In the case of GACAGCGAAAGCTTCGTC ((((((....)))..))), in data set [1], the Tm came out at 43.9 °C. The folding enthalpy in data set [2] was -13 kcal/mol.

GACAGGACGAAAGTCGTC (((..(((....)))))): in data set [1], the Tm was determined as 42.6 °C. For the same sequence, in data set [2], the folding enthalpy was -16.7 kcal/mol.

As to GACAGGCGAAAGCCGGTC (((.(((....))).))), the Tm in data set [1] came to 67.1 °C. The folding enthalpy in data set [2] was -25.9 kcal/mol.

With GACAGGGCGAAAGCCGTC (((..(((....)))))), the Tm in data set [1] is 49.6 °C. For the same sequence, the folding enthalpy in data set [2] is -14.1 kcal/mol.

Take GACAGTCCGAAAGGAGTC (((..(((....)))))): the Tm in data set [1] was 30.3 °C. The folding enthalpy in data set [2] is -17 kcal/mol.

Take GACAGTGCGAAAGCAGTC (((..(((....)))))): the Tm in data set [1] stood at 40.5 °C. The folding enthalpy in data set [2] is -13.3 kcal/mol.

For the sequence GACAGTGGAAACACCGTC (((.(((....))).))), the Tm in data set [1] came to 39.6 °C. Moreover, the folding enthalpy in data set [2] is -24.8 kcal/mol.

With GACAGTGGAAACGTTGTC ((((..(....)..)))), the Tm in data set [1] was 36.2 °C. The folding enthalpy in data set [2] was -20.9 kcal/mol.

As to GACATACGAAAGTACGTC (((.(((....))).))), the Tm in data set [1] was found to be 42.5 °C. Besides, the folding enthalpy in data set [2] was -27 kcal/mol.

On to GACATGCGAAAGCACGTC (((.(((....))).))), for which the Tm in data set [1] turned out to be 52.4 °C. Also, in data set [2], the folding enthalpy was -26.3 kcal/mol.

GACATGGGAAACCACGTC (((.(((....))).))): the Tm in data set [1] came out at 38.8 °C. The folding enthalpy in data set [2] is -26.7 kcal/mol.

As to GACATGGGAAACCGTGTC ((((.((....)).)))), the Tm in data set [1] came out at 52.1 °C. In addition, the folding enthalpy in data set [2] was -30.9 kcal/mol.

As for GACATTCCGAAAGGAGTC (((..(((....)))))), the Tm in data set [1] worked out at 28.6 °C. In data set [2], the folding enthalpy is -12.3 kcal/mol.

As to GACATTGGAAACAATGTC (((((((....))))))), in data set [1], the Tm stood at 56.6 °C. For the same sequence, in data set [2], the folding enthalpy is -44.1 kcal/mol.

In the case of GACCAAGAAATTGGTC ((((((....)))))), in data set [1], the Tm was 54.4 °C. Besides, the folding enthalpy in data set [2] was -25.9 kcal/mol.

As for GACCACCGAAAGGTGTC (((.(((....)))))), the Tm in data set [1] came to 47.5 °C. For the same sequence, in data set [2], the folding enthalpy was -12.7 kcal/mol.

As to GACCACGAAAGTGAGGTC ((((((....)))..))), in data set [1], the Tm is 48.3 °C. In addition, the folding enthalpy in data set [2] is -22.8 kcal/mol.

Take GACCACGAAAGTGCTGTC ((((((....)))..))): the Tm in data set [1] was determined as 34 °C. In addition, the folding enthalpy in data set [2] was -17.2 kcal/mol.

As to GACCACGAAAGTGGGGTC ((((((....)))..))), the Tm in data set [1] was found to be 61.2 °C. The folding enthalpy in data set [2] was -13.2 kcal/mol.

For GACCACGAAAGTGTGGTC ((((((....)))..))), the Tm in data set [1] is 55.2 °C. For the same sequence, the folding enthalpy in data set [2] was -41 kcal/mol.

On to GACCACGAAAGTGTGTC ((((((....))).))), for which the Tm in data set [1] worked out at 52.9 °C. In addition, the folding enthalpy in data set [2] is -27.3 kcal/mol.

For the sequence GACCACGGAAACGTAGCC (.(.(((....))).).), the Tm in data set [1] amounted to 23.6 °C. Besides, the folding enthalpy in data set [2] is -9.48 kcal/mol.

Consider GACCACGGAAACGTAGTC (((.(((....))).))), for which, in data set [1], the Tm amounted to 37 °C. Moreover, the folding enthalpy in data set [2] is -22.6 kcal/mol.
